In ChEMBL document CHEMBL5143713, “Multitarget, Selective Compound Design Yields Potent Inhibitors of a Kinetoplastid Pteridine Reductase 1” (J Med Chem, 2022):

Assays:
Dihydrofolate reductase = molecular target: T1, Dihydrofolate reductase (Homo sapiens, UniProt P00374); assay: Inhibition of recombinant human DHFR expressed in Escherichia coli BL21 (DE3) cells using dihydrofolate as substrate in presence of NADPH by spectrophotometric analysis; assay type: toxicity
T1 sequence (P00374 whole entry): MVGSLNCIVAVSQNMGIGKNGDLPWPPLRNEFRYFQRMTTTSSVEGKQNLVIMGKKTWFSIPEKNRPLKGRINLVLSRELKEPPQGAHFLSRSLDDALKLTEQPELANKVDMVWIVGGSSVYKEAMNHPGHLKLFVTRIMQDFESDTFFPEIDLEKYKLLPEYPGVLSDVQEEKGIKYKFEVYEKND

[1] = test system: human DHFR versus Trypanosoma brucei PTR1; assay: Selectivity index, ratio of IC50 for human DHFR to IC50 for Trypanosoma brucei PTR1; assay type: toxicity; conditions: read-out: Ratio IC50
[2] = molecular target: Voltage-gated inwardly rectifying potassium channel KCNH2 (Homo sapiens, UniProt Q12809); assay: Inhibition of hERG potassium channel at 10 uM by fluorescence polarization assay relative to control; assay type: toxicity
Voltage-gated inwardly rectifying potassium channel KCNH2, sequence (Q12809 whole entry): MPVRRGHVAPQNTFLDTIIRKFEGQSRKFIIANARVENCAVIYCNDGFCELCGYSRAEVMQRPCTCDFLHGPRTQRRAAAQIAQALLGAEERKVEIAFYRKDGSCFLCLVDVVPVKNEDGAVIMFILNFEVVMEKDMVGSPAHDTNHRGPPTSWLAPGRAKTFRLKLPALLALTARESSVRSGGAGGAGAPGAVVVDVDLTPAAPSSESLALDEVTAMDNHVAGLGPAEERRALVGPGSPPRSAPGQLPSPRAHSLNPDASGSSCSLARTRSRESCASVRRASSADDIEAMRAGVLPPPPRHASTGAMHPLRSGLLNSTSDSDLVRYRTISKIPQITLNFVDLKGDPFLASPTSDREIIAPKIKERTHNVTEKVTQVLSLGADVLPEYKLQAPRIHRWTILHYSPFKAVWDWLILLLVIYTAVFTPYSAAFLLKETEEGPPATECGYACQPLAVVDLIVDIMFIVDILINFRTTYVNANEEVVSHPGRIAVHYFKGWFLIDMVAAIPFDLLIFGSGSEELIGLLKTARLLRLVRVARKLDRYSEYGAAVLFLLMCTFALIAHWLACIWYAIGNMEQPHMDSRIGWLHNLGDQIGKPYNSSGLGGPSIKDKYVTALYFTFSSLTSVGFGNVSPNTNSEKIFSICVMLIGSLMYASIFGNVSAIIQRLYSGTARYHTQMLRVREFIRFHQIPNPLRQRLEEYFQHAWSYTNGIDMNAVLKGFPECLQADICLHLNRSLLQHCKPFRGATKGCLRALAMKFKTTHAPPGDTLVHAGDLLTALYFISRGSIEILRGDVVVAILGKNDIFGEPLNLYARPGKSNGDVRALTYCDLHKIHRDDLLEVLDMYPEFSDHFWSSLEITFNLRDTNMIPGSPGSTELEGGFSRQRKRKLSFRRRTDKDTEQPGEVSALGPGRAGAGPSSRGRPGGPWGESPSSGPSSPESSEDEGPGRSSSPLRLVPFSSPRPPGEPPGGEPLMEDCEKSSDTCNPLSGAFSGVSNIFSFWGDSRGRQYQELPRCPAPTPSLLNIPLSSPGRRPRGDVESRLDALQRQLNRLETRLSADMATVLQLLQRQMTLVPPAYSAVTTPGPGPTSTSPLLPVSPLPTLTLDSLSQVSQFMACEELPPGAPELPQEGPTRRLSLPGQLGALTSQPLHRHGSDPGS
Summary of the method: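 Tested at 10 μM. Fluorescence polarization readout using a hERG-containing membrane fraction and a red fluorescent high-affinity hERG tracer. Displacement of the tracer by the compound is measured.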

[3] = molecular target: T2, Pteridine reductase, putative (Trypanosoma brucei, UniProt Q581W1); assay: Inhibition of recombinant Trypanosoma brucei PTR1 expressed in Escherichia coli BL21 (DE3) cells using H2B as substrate in presence of cytochrome c and NADPH by envision multilabel reader
T2 sequence (Q581W1 whole entry): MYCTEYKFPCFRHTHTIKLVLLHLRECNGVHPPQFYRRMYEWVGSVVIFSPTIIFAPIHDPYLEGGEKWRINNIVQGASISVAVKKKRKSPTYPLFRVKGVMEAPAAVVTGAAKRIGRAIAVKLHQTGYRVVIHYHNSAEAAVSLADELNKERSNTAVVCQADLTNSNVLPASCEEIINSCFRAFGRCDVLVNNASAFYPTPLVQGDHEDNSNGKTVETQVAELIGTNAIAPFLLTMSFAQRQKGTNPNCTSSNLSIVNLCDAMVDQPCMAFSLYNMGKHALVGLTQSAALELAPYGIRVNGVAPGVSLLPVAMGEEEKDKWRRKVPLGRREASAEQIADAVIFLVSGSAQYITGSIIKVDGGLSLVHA

[4] = molecular target: Bifunctional dihydrofolate reductase-thymidylate synthase (Leishmania major, UniProt P07382); assay: Inhibition of recombinant Leishmania major DHFR-TS expressed in Escherichia coli BL21 (DE3) cells using dihydrofolate as substrate in presence of NADPH by spectrophotometric analysis
Bifunctional dihydrofolate reductase-thymidylate synthase (Leishmania major, UniProt P07382), sequence (P07382 whole entry): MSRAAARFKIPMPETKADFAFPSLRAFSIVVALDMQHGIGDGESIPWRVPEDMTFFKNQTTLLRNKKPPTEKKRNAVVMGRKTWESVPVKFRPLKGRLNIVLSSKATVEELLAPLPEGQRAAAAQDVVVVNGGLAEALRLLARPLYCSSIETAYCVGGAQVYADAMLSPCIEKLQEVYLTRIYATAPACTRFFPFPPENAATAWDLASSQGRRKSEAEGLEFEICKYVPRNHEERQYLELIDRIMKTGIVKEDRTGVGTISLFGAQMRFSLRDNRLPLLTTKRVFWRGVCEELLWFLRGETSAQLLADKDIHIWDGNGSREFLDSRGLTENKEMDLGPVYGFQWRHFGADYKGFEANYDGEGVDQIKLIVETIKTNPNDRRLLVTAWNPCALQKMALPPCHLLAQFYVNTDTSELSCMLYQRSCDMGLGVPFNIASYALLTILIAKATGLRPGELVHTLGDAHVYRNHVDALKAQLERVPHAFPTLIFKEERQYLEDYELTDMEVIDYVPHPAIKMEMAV

[5] = test system: human DHFR versus Leishmania major PTR1; assay: Selectivity index, ratio of IC50 for human DHFR to IC50 for Leishmania major PTR1; assay type: toxicity; conditions: read-out: Ratio IC50
Pteridine reductase 1 = molecular target: T3, Pteridine reductase 1 (Leishmania major, UniProt Q01782); assay: Inhibition of recombinant Leishmania major PTR1 expressed in Escherichia coli BL21 (DE3) cells using H2B as substrate in presence of cytochrome c and NADPH by envision multilabel reader
T3 sequence (Q01782 whole entry): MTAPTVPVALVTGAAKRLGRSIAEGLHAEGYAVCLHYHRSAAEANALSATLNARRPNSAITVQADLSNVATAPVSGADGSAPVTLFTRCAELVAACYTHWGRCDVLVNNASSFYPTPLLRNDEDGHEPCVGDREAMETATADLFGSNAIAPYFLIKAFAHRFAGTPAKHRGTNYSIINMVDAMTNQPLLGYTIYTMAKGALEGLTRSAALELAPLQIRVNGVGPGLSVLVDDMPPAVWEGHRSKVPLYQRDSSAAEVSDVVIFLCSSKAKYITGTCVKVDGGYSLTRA

786-0 = assay: Mitochondrial toxicity in human 786-0 cells at 10 uM incubated with compound for 6 hrs followed by incubation with MitoTracker Red chloromethyl-X-rosamine dye for 45 mins by imaging analysis relative to control; assay type: cell-based; conditions: 786-0, 6 h
Summary of the method: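 Tested at 10 μM. 786-O cells kept in RPMI-1640 with 2 mM glutamine, 10% FCS, streptomycin 100 μg/mL and penicillin G 100 U/mL. Mitochondrial toxicity read as MitoTracker Red (chloromethyl-X-rosamine) uptake by high-content imaging.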

[6] = test system: human DHFR versus Trypanosoma brucei DHFR; assay: Selectivity index, ratio of IC50 for human DHFR to IC50 for Trypanosoma brucei DHFR; assay type: toxicity; conditions: read-out: Ratio IC50
[7] = molecular target: Bifunctional dihydrofolate reductase-thymidylate synthase (Trypanosoma brucei brucei, UniProt Q27783); assay: Inhibition of recombinant Trypanosoma brucei DHFR-TS expressed in Escherichia coli BL21 (DE3) cells using dihydrofolate as substrate in presence of NADPH by spectrophotometric analysis
Bifunctional dihydrofolate reductase-thymidylate synthase (Trypanosoma brucei brucei, UniProt Q27783), sequence (Q27783 whole entry): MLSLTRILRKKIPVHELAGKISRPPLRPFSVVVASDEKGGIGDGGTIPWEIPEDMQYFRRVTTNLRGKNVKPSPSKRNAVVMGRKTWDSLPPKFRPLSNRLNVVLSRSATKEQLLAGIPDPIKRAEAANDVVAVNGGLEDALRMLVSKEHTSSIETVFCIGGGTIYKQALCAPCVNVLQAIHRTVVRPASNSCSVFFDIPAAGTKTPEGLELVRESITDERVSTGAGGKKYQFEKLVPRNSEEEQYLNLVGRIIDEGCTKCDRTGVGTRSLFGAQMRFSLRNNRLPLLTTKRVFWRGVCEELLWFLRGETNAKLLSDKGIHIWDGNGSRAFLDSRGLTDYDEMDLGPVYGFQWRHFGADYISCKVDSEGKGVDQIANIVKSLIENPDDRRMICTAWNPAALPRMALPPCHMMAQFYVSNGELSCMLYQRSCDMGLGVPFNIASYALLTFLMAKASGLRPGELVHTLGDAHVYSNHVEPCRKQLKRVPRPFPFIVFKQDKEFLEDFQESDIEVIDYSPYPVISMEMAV

A549 = assay: Cytotoxicity against human A549 cells at 10 uM measured after 48 hrs by Celltiter-Glo assay relative to control; assay type: toxicity, cell-based; conditions: a549, 48 h
Summary of the method: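 Tested at 10 μM. A549 cells grown in DMEM with 10% FCS, streptomycin 100 μg/mL and penicillin G 100 U/mL. Viability read as cellular ATP by CellTiter-Glo luminescence.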

[8] = test system: human DHFR versus Leishmania major DHFR; assay: Selectivity index, ratio of IC50 for human DHFR to IC50 for Leishmania major DHFR; assay type: toxicity; conditions: read-out: Ratio IC50
[9] = test system: Trypanosoma brucei brucei; assay: Antitrypanosomal activity against bloodstream form of Trypanosoma brucei brucei Lister 427 assessed as parasite growth inhibition at 10 uM incubated for 72 hrs by resazurin dye based analysis relative to control; assay type: functional
CYP3A4 = CYP3A4 (Homo sapiens, UniProt P08684); assay: Inhibition of CYP3A4 (unknown origin) expressed in baculovirus-infected insect cells at 10 uM using CYP/Luciferin as substrate incubated for 30 mins in presence of NADPH by luminescence based analysis relative to control; assay type: ADME; conditions: probe CYP/Luciferin
CYP3A4, sequence (P08684 whole entry, canonical isoform): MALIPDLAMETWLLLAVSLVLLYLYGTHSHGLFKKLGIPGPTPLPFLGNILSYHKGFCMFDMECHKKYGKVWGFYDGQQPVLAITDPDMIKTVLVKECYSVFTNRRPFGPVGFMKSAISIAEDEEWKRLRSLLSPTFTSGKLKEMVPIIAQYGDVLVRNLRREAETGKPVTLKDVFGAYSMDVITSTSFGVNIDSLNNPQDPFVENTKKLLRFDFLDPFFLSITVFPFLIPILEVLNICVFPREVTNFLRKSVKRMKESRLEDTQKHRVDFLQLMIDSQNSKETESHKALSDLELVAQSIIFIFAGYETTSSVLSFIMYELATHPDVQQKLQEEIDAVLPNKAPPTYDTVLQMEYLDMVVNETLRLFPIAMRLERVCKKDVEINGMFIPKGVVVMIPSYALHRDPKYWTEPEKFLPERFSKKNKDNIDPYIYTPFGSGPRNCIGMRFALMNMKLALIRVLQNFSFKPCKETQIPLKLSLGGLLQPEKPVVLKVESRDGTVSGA
Summary of the method: (§1)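 Tested at 10 μM using microsomal preparations of each CYP isoform from baculovirus-infected insect cells on a luminescent P450-Glo platform. The enzyme acts on its substrate to give light, and a fall in luminescence indicates inhibition.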

CYP1A2 = molecular target: T4, CYP1A2 (Homo sapiens, UniProt P05177); assay: Inhibition of CYP1A2 (unknown origin) expressed in baculovirus-infected insect cells at 10 uM using CYP/Luciferin as substrate incubated for 30 mins in presence of NADPH by luminescence based analysis relative to control; assay type: ADME; conditions: probe CYP/Luciferin; summary of the method: as §1
T4 sequence (P05177 whole entry): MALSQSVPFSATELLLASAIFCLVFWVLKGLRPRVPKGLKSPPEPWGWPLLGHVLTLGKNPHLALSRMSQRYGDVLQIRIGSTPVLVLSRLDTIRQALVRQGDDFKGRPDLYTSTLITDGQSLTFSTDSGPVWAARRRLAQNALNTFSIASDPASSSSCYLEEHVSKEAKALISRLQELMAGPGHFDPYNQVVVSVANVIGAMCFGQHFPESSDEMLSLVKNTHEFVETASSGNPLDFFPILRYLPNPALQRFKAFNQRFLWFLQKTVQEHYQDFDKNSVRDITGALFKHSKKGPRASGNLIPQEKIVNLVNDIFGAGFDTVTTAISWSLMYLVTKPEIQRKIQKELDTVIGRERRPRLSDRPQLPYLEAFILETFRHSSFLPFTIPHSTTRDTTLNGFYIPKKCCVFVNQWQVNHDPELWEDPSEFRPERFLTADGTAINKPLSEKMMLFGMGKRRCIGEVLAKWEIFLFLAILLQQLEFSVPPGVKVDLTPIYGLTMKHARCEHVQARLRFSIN

CYP2C19 = CYP2C19 (Homo sapiens, UniProt P33261); assay: Inhibition of CYP2C19 (unknown origin) expressed in baculovirus-infected insect cells at 10 uM using CYP/Luciferin as substrate incubated for 30 mins in presence of NADPH by luminescence based analysis relative to control; assay type: ADME; conditions: probe CYP/Luciferin; summary of the method: as §1
CYP2C19, sequence (P33261 whole entry): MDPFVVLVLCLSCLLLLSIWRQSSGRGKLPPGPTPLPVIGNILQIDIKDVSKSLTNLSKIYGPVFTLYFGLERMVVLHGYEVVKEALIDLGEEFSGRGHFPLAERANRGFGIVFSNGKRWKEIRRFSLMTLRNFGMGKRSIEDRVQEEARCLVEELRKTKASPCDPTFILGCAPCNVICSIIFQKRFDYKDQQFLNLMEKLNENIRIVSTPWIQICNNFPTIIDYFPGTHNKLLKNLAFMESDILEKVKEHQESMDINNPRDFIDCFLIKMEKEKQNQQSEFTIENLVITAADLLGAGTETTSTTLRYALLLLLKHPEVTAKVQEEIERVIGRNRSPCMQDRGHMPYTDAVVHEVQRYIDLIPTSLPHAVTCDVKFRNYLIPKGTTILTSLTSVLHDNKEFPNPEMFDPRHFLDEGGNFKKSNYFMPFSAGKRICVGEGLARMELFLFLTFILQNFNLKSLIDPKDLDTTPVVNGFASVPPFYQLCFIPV

[10] = (§2) Cytotoxicity against human THP-1 derived macrophages by colorimetric MTT assay; assay type: toxicity, cell-based, Macrophage; conditions: THP-1 derived macrophages
Summary of the method: (§3)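 CC50 from at least three independent MTT colorimetric cytotoxicity runs on THP-1-derived macrophages. Selectivity index is CC50 (or lower CC50 interval estimate) divided by antiparasitic EC50.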

[11] = test system: Trypanosoma brucei brucei; assay: Antitrypanosomal activity against bloodstream form of Trypanosoma brucei brucei Lister 427 assessed as parasite growth inhibition incubated for 72 hrs by resazurin dye based analysis; assay type: functional, organism-based; conditions: Lister 427, 72 h
CYP2C9 = CYP2C9 (Homo sapiens, UniProt P11712); assay: Inhibition of CYP2C9 (unknown origin) expressed in baculovirus-infected insect cells at 10 uM using CYP/Luciferin as substrate incubated for 30 mins in presence of NADPH by luminescence based analysis relative to control; assay type: ADME; conditions: probe CYP/Luciferin; summary of the method: as §1
CYP2C9, sequence (P11712 whole entry): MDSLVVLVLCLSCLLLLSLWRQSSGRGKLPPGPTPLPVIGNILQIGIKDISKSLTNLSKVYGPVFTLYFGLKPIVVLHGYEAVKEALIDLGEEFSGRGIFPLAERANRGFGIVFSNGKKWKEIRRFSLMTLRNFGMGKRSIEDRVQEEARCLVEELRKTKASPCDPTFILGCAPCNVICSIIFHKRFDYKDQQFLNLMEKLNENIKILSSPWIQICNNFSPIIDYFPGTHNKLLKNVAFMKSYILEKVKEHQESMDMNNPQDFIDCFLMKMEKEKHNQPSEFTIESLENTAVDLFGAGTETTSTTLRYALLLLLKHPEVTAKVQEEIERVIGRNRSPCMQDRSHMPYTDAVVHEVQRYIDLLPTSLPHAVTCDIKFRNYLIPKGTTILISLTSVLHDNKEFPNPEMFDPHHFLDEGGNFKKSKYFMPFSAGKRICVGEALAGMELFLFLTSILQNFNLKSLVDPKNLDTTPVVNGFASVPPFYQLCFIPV

Macrophage = assay: as §2; assay type: toxicity, cell-based; conditions: macrophage; summary of the method: as §3
CYP2D6 = CYP2D6 (Homo sapiens, UniProt P10635); assay: Inhibition of CYP2D6 (unknown origin) expressed in baculovirus-infected insect cells at 10 uM using CYP/Luciferin as substrate incubated for 30 mins in presence of NADPH by luminescence based analysis relative to control; assay type: ADME; conditions: probe CYP/Luciferin; summary of the method: as §1
CYP2D6, sequence (P10635 whole entry): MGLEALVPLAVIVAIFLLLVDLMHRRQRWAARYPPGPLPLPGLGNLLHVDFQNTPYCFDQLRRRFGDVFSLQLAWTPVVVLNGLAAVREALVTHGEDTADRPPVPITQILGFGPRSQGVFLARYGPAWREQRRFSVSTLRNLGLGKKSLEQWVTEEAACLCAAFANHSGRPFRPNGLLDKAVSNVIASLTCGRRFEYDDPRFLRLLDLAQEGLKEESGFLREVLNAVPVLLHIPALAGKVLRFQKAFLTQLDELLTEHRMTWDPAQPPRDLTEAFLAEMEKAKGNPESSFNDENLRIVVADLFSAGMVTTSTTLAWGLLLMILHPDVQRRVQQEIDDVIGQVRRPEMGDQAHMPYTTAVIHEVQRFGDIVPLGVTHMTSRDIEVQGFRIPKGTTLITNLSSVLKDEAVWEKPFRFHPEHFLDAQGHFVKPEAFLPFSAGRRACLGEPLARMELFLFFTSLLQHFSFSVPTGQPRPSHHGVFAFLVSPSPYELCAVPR

| SMILES | IC50 (Dihydrofolate reductase) | selectivity ratio [1] | IC50 [3] | IC50 [4] | selectivity ratio [5] | IC50 (Pteridine reductase 1) | Activity (786-0) | selectivity ratio [6] | IC50 [7] | Activity (A549) | selectivity ratio [8] | inhibition at 10 µM [9] | inhibition at 0.5 h, 10 µM (CYP3A4) | further results |
| --- | --- | --- | --- | --- | --- | --- | --- | --- | --- | --- | --- | --- | --- | --- |
| COC(=O)C1CCN(C(=O)c2ccc(N(Cc3ccccc3)Cc3cnc4nc(N)nc(N)c4n3)cc2)CC1 | 73000 nM | > 730000 | < 0.1 nM | 910 nM | 3650 | 20 nM | 0% | 61 | 1200 nM | 100% | 80 |  |  | inhibition (INH) [2]: 45% |
| NC(=O)C1CCCN1C(=O)Cc1ccc(N(CCCO)Cc2cnc3nc(N)nc(N)c3n2)cc1 (stereo unspecified) |  |  | 4 nM | 890 nM |  | 170 nM |  |  | 590 nM |  |  | 23% | 0% |  |
| COC(=O)C1CCN(C(=O)Cc2ccc(NCc3cnc4nc(N)nc(N)c4n3)cc2)CC1 | 35000 nM | 250 | 140 nM | 850 nM | 31 | 1140 nM | 0% | 56 | 620 nM | 100% | 41 |  |  | inhibition at 0.5 h, 10 µM (CYP1A2): 12%; inhibition at 0.5 h, 10 µM (CYP2C19): 12% |
| COc1ccc(Oc2ccc(CN(C)Cc3cnc4nc(N)nc(N)c4n3)cc2)cc1 |  |  | 150 nM |  |  | 450 nM | 1% |  |  | 15% |  | 100% |  | CC50 [10]: 12500 nM; inhibition at 0.5 h, 10 µM (CYP1A2): 9%; EC50 [11]: 1300 nM |
| COC(=O)C1CCN(C(=O)c2ccc(N(CCCO)Cc3cnc4nc(N)nc(N)c4n3)cc2)CC1 | 15000 nM | 500 | 30 nM | 760 nM | 68 | 220 nM | 0% | 35 | 430 nM | 100% | 20 |  |  | inhibition at 0.5 h, 10 µM (CYP2C9): 17% |
| N=C(N)c1ccc(OCCCCCOc2ccc(C(=N)N)cc2)cc1 [PENTAMIDINE] |  |  |  |  |  |  |  |  |  |  |  |  |  | CC50 (Macrophage): 10000 nM |
| COC(=O)C1CCN(C(=O)c2ccc(N(CCO)Cc3cnc4nc(N)nc(N)c4n3)cc2)CC1 |  |  | 200 nM | 1210 nM |  |  | 0% |  | 1260 nM | 100% |  |  |  | inhibition at 0.5 h, 10 µM (CYP2D6): 0% |
| CCN(Cc1cnc2nc(N)nc(N)c2n1)c1ccc(C(=O)c2ccccc2)cc1 |  |  | < 0.1 nM | 230 nM |  | 50 nM | 0% |  | 340 nM | 0% |  | 78% |  | CC50 [10]: 25000 nM; EC50 [11]: 660 nM |
| COc1ccc(Oc2ccc(CNCc3cnc4nc(N)nc(N)c4n3)cc2)cc1 |  | 192 | 520 nM |  | 385 | 260 nM | 0% | 1 |  |  | 1 |  | 33% |  |
| Nc1nc(N)c2nc(CNc3ccc(C(=O)c4ccccc4)cc3)cnc2n1 | 6020 nM | 6020 | 1 nM | 3260 nM | 201 | 30 nM | 10% | 6 | 990 nM |  | 2 |  | 17% |  |
